According to ChEMBL document CHEMBL3797027, “Potent anti-proliferative actions of a non-diuretic glucosamine derivative of ethacrynic acid” (Bioorg Med Chem Lett, 2016):
Activity calls are given as the source filed them. The rule behind the calls is not given here.

Columns and labels:
MDA-MB-231 = experiment: Cytotoxic activity against human MDA-MB-231 cells assessed as inhibition of cell proliferation incubated for 72 hrs by MTT assay; type: functional, cell-based
Procedure, shortened: (§1)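 MTT cell survival assay. IC50 is the concentration that inhibits tumour cell proliferation by 50%, read from cell survival curves. Values are given as mean ± SD of three independent experiments.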

[1] = Cytotoxic activity against human MCF10A cells assessed as inhibition of cell proliferation incubated for 72 hrs by MTT assay; type: cell-based; conditions: mcf-10a; procedure, shortened: as §1
Mus musculus = experiment: Toxic diuretic effect in 12 hrs fasted CD1 mouse assessed as increase in urine output at 10 mg/kg, ip measured 0 to 6 hrs post dose relative to untreated control; type: toxicity, organism-based; conditions: in vivo
Procedure, shortened: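 Female CD-1 mice fasted 12 h, then given compound IP at 10 mg/kg in PEG/EtOH/H2O (54:14:32). Vehicle control group included. Mice were housed singly in metabolic cages with free access to water. Voided urine was collected in graduated tubes under the cages over 0–6 h and 6–24 h after injection.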

[2] = Cytotoxic activity against human H1299 cells assessed as inhibition of cell proliferation incubated for 72 hrs by MTT assay; type: functional, cell-based; conditions: NCI-H1299, 72 h; procedure, shortened: as §1
[3] = Cytotoxic activity against human GBM10 cells assessed as inhibition of cell proliferation incubated for 72 hrs by MTT assay; type: functional, cell-based; conditions: GBM10, 72 h; procedure, shortened: as §1
[4] = Cytotoxic activity against human SF188 cells assessed as inhibition of cell proliferation incubated for 72 hrs by MTT assay; type: functional, cell-based; conditions: SF-188, 72 h; procedure, shortened: as §1
[5] = Cytotoxic activity against human SKBR3 cells assessed as inhibition of cell proliferation incubated for 72 hrs by MTT assay; type: functional, cell-based; conditions: SK-BR-3, 72 h; procedure, shortened: as §1
MDA-MB-468 = experiment: Cytotoxic activity against human MDA-MB-468 cells assessed as inhibition of cell proliferation incubated for 72 hrs by MTT assay; type: functional, cell-based; conditions: MDA-MB-468, 72 h; procedure, shortened: as §1
MCF7 = experiment: Cytotoxic activity against human MCF7 cells assessed as inhibition of cell proliferation incubated for 72 hrs by MTT assay; type: functional, cell-based; conditions: MCF7, 72 h; procedure, shortened: as §1
HT-29 = experiment: Cytotoxic activity against human HT-29 cells assessed as inhibition of cell proliferation incubated for 72 hrs by MTT assay; type: functional, cell-based; conditions: HT-29, 72 h; procedure, shortened: as §1
[6] = Cytotoxic activity against human HCT116 cells assessed as inhibition of cell proliferation incubated for 72 hrs by MTT assay; type: functional, cell-based; conditions: HCT-116, 72 h; procedure, shortened: as §1
[7] = Cytotoxic activity against human HT1080 cells assessed as inhibition of cell proliferation incubated for 72 hrs by MTT assay; type: functional, cell-based; conditions: HT-1080, 72 h; procedure, shortened: as §1

SMILES: N[C@H]1C(O)O[C@H](CO)[C@@H](O)[C@@H]1O (stereo partly drawn) [GLUCOSAMINE]
- growth inhibition (GI) (MDA-MB-231): inactive
- Activity [1]: Non-toxic

SMILES: C=C(CC)C(=O)c1ccc(OCC(=O)O)c(Cl)c1Cl [ETHACRYNIC ACID]
- fold change (FC) (Mus musculus): <= 6
- IC50 [2]: 44.3 µM
- IC50 [3]: 29.9 µM
- IC50 [4]: 31.7 µM
- IC50 [5]: 34.2 µM
- IC50 (MDA-MB-231; MDA-MB-231, 72 h): 45.2 µM
- IC50 (MDA-MB-468): 81.5 µM
- IC50 (MCF7): 28.9 µM
- IC50 (HT-29): 62.4 µM
- IC50 [6]: 30.2 µM
- IC50 [7]: 54.5 µM
